Screening data deposited in PubChem BioAssay by several laboratories.
FLuc inh counter = Photinus pyralis luciferase inhibition counter-screen | ATPLite firefly luciferase biochemical luminescence, 10 min | inhibition, % at 10 µM | AID 1006 | hit rate 1.5% among 200,000;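 active means inhibition above about 50% when tested at 10 µM, limit read from the data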
Target sequence (P08659 whole entry, looked up): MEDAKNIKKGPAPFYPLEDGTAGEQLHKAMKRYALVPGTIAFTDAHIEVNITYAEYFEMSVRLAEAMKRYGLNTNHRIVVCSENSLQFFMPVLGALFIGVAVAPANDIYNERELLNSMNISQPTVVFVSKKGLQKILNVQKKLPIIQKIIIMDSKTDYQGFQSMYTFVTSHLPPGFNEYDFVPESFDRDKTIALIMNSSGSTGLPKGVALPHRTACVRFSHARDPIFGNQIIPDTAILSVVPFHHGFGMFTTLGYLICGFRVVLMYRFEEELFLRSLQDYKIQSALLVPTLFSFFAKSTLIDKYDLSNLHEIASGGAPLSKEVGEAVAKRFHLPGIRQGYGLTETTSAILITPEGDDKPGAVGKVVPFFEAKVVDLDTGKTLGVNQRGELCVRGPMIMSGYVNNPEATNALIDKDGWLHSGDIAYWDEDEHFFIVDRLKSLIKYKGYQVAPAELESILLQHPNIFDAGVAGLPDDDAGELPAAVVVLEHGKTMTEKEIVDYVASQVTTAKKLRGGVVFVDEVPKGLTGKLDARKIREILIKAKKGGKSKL
FLuc stim CS = affects firefly luciferase, flagging false hits in luciferase stimulation screens; P08659; ATPlite luciferase biochemical, luminescence, 10 min; 0 = ATP-free wells, 1 = DMSO control; activation factor at 10 µM; 200,000 tested, under 10 active; AID 1027;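 active means luciferase activation factor, scaled between plate controls, of at least 2 with compound at 10 µM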
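assay system = Luciferase/luciferin detection reagent, cell-free biochemical luciferase assay | also added = ATP substrate | times = 10 min post-reagent at room temperature | measured by = luminescence from luciferase reaction | measure = luciferase activation, seen as luminescence increase over controls | benchmarks = low control with PBS replacing ATP, high control enzyme plus ATP without compound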
NF-kB neuron act = compounds increasing NF-kB expression in human neuronal cells | NF-kB reporter expression; hits give high values | hit rate 1.6% among 190,000 | fold change at 12.5 µM; in the data active means fold change above about 3.3
Pf gametocyte = inhibitors of late stage P. falciparum gametocyte viability; AID 743093; hit rate 0.065% among 150,000; inhibition, % at 10.9 µM; P. falciparum stage V gametocytes, ATP luminescence, 24 h;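 active means inhibition above the mean plus 3 SD of compounds within the control limits, set per campaign, cut at about 38% in these data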;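 further: 0% = DMSO wells and 100% = medium only without gametocytes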
APP 5'UTR act = APP 5'UTR luciferase reporter activation. SH-SY5Y APP 5'UTR luciferase reporter, luminescence; zero percent = DMSO vehicle wells. hit rate 1% among 190,000. activation, % at 2 µM;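 active means activation above a set limit, based on mean plus 3 SD of controls, cut at about 140% in these data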
STAT1 act = activators of IFN-gamma induced STAT1 signaling; activation (% of control), % at 5.5 µM; NIH 3T3 STAT1-luciferase reporter, luminescence; 100% = IFN-gamma alone, no compound; hit rate 2.6% among 200,000; AID 932;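 active means activation above the screen-wide mean activation plus 3 SD, cut at about 130% in these data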;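 further: raw ratio to IFN-gamma control signal so 100% means no change and 0% no light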
Numbers without * were called inactive; nt = not tested or not shown. Rows were chosen to be rich in hits. Some 3.5% of all compounds tested hit in one or more screens of this group.

SMILES	FLuc inh counter	FLuc stim CS	NF-kB neuron act	Pf gametocyte	APP 5'UTR act	STAT1 act
O=C(Nc1ccc(Cl)cc1)NC1CCCCC1	16	0.8	2.6	nt	46	138*
CCOC(=O)CSc1nc2cc3c(cc2cc1C)OCO3	-4	1	1.4	39*	-6	101
O=C(COCC(=O)NCc1ccccc1)NCc1ccccc1	0	1	0.95	11	19	105
O=C1C/C(=C\c2c(F)cccc2Cl)N2CCC1CC2	-8	1.1	1.1	-3	11	92
COc1cc(/C(C)=N/NC(=O)CSc2nncn2C)ccc1OCc1ccccc1Cl	5	0.9	1	14	27	129*
O=S(=O)(NCc1ccc2c(c1)OCO2)c1cccc2cccnc12	2	1	1.1	nt	-11	101
O=C(Nc1cccc(S(=O)(=O)NC2=NCCCCC2)c1)C1COc2ccccc2O1 (centres undefined)	-8	1.1	0.83	25	-5	97
CCOC(=O)Cc1ccc(NC(=O)c2ccccc2Br)cc1	18	0.8	1.6	nt	6	95
COc1ccc(-c2csc(NC(=S)NC(=O)/C=C/c3ccco3)n2)cc1OC	-5	1	1.3	8	-75	96
CC(C)c1ccc(/C=C/C2=NNC(=O)CC2)cc1	26	0.7	4.6*	-2	165*	136*
CC(C)OC(=O)c1ccc(NC(=O)c2ccccc2)cc1	8	0.9	2.5	12	100	125
CC(=O)Nc1nc2cc3c(cc2s1)OCO3	7	0.9	2.2	nt	57	115
O=C(Nc1nc2ccc(Cl)cc2s1)c1ccc(Br)o1	30	0.7	3.5*	nt	112	148*
S=c1[nH]nc(-c2cccs2)n1/N=C/c1c(Cl)cccc1Cl	-1	1	1.1	2	2	98
CCc1cc(C(=O)NNC(=S)Nc2cccc(C)c2)cs1	51*	0.5	2.8	-26	162*	114
O/N=C/c1nc2cc(Cl)ccc2o1	0	1	1.1	-8	31	103
Cc1ccc(NC(=O)c2ccccc2O)cc1	78*	0.2	6*	nt	131	105
Cc1ccc(NC(=O)c2cnccn2)c(Br)c1	nt	nt	nt	-15	nt	nt
CCc1ccc(NC(=O)C(=O)N/N=C(\C)CC(=O)NCc2ccc(Cl)cc2)cc1	19	0.8	1.3	12	-7	105
Cc1ccc(NC(=O)Cc2cc(C(=O)O)c3ccccc3n2)c(C)c1	21	0.8	4.6*	15	-12	114
CCOC(=O)c1ccc2nc(NC(=O)C(C)C)sc2c1	17	0.8	4.2*	nt	122	145*
O=C1OCC=C1NNC(=O)c1cccnc1	0	1	1.1	4	18	98
CC(=O)Nc1ccc(N=NN2CCOCC2)cc1	2	1	1.9	-2	12	117
O=C(NCc1ccco1)c1ccc2c(c1)C(=O)c1ccccc1-2	6	0.9	1.5	7	21	133*
COc1ccc(/C=N/NC(=O)CNc2ccc(Br)cc2)c(C(=O)O)c1OC	-2	1	1	nt	15	104
SMILES	FLuc inh counter	FLuc stim CS	NF-kB neuron act	Pf gametocyte	APP 5'UTR act	STAT1 act
c1ccc(NC2=Nc3ccccc3CS2)cc1	10	0.9	3.6*	nt	113	138*
CCSc1ncc(/C=N/Nc2ccccc2)n1C	2	1	1.8	20	23	100
Cc1ccc(C(=O)c2sc3nc4c(cc3c2N)CCC4)cc1	4	1	1.2	-7	192*	100
CC(=O)c1sc(NC(=O)c2ccccc2)nc1-c1ccccc1	46	0.5	4.9*	-6	101	150*
COC(=O)c1cc(NC(=O)c2ccc(-c3ccccc3)cc2)ccc1Cl	-3	1	1.7	41*	-2	99
COc1ccc(-c2cc3nc(C)cc(C)n3n2)cc1	49	0.5	3.6*	1	112	135*
COc1ccc(C(=O)Cn2nnc(-c3ccccc3F)n2)cc1	-5	1.1	1.6	8	25	102
Cc1nn(-c2ccccc2)c(Cl)c1/C=N/Nc1nc2ccccc2n1C	38	0.6	1.8	-11	77	145*
O=C(/C=C/c1cnc2ccccc2n1)NC12CC3CC(CC(C3)C1)C2	42	0.6	1	nt	190*	150*
O=C(Nc1ccc2c(c1)Cc1ccccc1-2)c1cc2ccccc2o1	nt	nt	nt	nt	8	88
Cc1ccc(-n2c(C)cc(/C=N/NC(=O)c3ccncc3)c2C)c(C)c1	18	0.8	0.86	nt	-14	106
NC(=S)Nc1nc2ccccc2s1	8	0.9	1.4	-1	47	134*
O=C(NC(=S)Nc1nc2ccccc2s1)c1cccs1	90*	0.1	2.5	7	145*	133*
COc1cc(NC(=O)C/C(C)=N/NC(=O)c2cccs2)c(OC)cc1Cl	-6	1.1	1.3	-9	171*	139*
Cc1ccc(/C=N/NC(=O)c2c[nH]c3ccccc23)o1	15	0.9	1.2	nt	nt	114
CC1(C)Cc2nc3sc(C(=O)NCCCO)c(N)c3cc2CO1	nt	nt	nt	14	nt	nt
O=C(CCc1ccccc1)Nc1ccc2ccccc2n1	16	0.8	5.3*	-43	140*	149*
COc1ccc(-c2cc(=O)c3cc(OC)ccc3o2)cc1	78*	0.2	5.3*	nt	155*	122
CN1CCN(CC(=O)N2c3ccccc3C(C)(c3ccccc3)CC2(C)C)CC1 (centres undefined)	-8	1.1	6*	nt	11	93
O=C(/C=C/c1ccccc1Cl)Nc1cccc(S(=O)(=O)NC2=NCCCCC2)c1	71*	0.3	0.91	-6	44	108
O=C(O)c1cccc(N/N=C/c2cn(-c3ccccc3)nc2-c2cccs2)c1	54*	0.5	1.2	nt	86	126
C=CCOC(=O)c1[nH]c2c(c1C)C(=O)CC(c1ccco1)C2 (centres undefined)	-4	1	4.7*	nt	-97	97
CCn1c(-c2ccc(N(C)C)cc2)nc2ccccc21	85*	0.2	2.9	-15	96	108
CC(C)C1=NN2C(=N)CC(=O)N=C2S1	0	1	1.1	6	5	104
CCCc1cc(=O)[nH]c(SCC(=O)N2CCCc3ccccc32)n1	72*	0.3	1	nt	10	99
CC(=O)Nc1ccc(C(=O)OCC(=O)c2cccc([N+](=O)[O-])c2)cc1	-10	1.1	1.1	nt	4	88
O=C(NCc1ccccc1)c1cc(-c2cccs2)on1	0	1	1.8	nt	17	112
CCNC(=S)N1CCCCC1CO (centres undefined)	2	1	1.1	nt	19	98
Oc1ccc(-c2cn3c(n2)SCC3)cc1O	8	0.9	0.73	22	-20	97
CCOC(=O)c1c(C)[nH]c(C(=O)COC(=O)CNC(=O)C2CCCCC2)c1C	-1	1	1.1	nt	-10	136*
